Rows were chosen to be rich in hits. Some 3.5% of all compounds tested hit in one or more screens of this group.
MrgX1 ag = activates human MrgX1 receptor signaling | B-score at 10 µM | MrgX1-HEK293 cells, Fluo-4 calcium fluorescence, agonist mode; hits give high values | 310,000 tested, 0.44% active | Q96LB2;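 active = calcium response B-score plate-corrected fluorescence ratio at least 3 library SD, with starting fluorescence B-score inside 5 SD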
Target sequence (Q96LB2 whole entry, looked up): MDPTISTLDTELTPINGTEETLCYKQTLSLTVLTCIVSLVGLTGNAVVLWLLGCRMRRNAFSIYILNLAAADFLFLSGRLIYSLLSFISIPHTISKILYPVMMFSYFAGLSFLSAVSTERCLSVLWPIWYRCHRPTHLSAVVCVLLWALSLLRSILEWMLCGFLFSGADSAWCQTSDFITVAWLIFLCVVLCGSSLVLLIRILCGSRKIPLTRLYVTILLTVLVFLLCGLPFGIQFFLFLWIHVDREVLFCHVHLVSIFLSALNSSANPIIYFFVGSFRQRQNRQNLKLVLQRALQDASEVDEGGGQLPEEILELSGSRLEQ
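times = overnight plating, then 30 min 37 °C plus 30 min room-temperature dye loading | assay system = stable human MrgX1 HEK293 cell line | input = fifteen thousand cells per well | signal = kinetic calcium dye fluorescence, Fluo-4 NW | dosing = compound delivered in addition one of three | read-out = B-scored fluorescence response ratio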
MrgX1 antag = antagonists of human MrgX1 receptor; Q96LB2; B-score at 10 µM; AID 588676; 310,000 tested, 1.3% active; MRGX1-HEK293 calcium flux, Fluo-4, BAM8-22 antagonism; hits give low values;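 active = calcium-response B-score plate-corrected more than 3 library SD below zero, starting fluorescence within 5 deviations, no agonist response on first addition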;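 also: peak minus trough fluorescence over baseline after final BAM8-22 challenge near maximal dose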
MrgX1 PAM = human MrgX1 positive allosteric modulation, primary screen | MrgX1-HEK293, Fluo-4 calcium flux, FDSS; hits give high values | B-score at 10 µM | 310,000 tested, 0.63% active;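 active = plate-corrected calcium response at least 3 library SD above typical, normal starting fluorescence, not activating the receptor alone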;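 also: compound read alongside a low EC10 to EC30 dose of BAM8-22 agonist; peak minus trough fluorescence over baseline measured at the second addition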
RGS4 act = RGS4 potentiation or activation. HEK293 M3R/inducible RGS4, carbachol calcium flux Fluo4; hits give low values. B-score at 10 µM. 310,000 tested, 0.92% active. AID 463111;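 active = B-score of the integrated calcium signal more than 4 SD below the library mean, with starting fluorescence not abnormally high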;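 also: negative B-score means reduced calcium response which marks RGS4 activation or potentiation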
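Assay system: HEK293 FlpIn-TREx cells, stable M3R, doxycycline-inducible RGS4 / Probe or stimulus: carbachol, ECmax concentration / Times: overnight RGS4 induction, 30 min dye load 37 °C, 20 min compound RT / Signal: kinetic calcium fluorescence imaging with Fluo4-AM dye, 2 µM / Measure: Agonist-evoked peak-minus-minimum fluorescence over baseline, integrated ratio, B score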
RGS4 inh = human RGS4 inhibition | P49798 | HEK293 M3R/RGS4 inducible, Fluo-4 calcium flux; hits give high values; triggered by carbachol at its EC20 | B-score at 10 µM | 310,000 tested, 0.45% active | AID 463165;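 active = B-score, a plate-corrected calcium signal, over three deviations above library mean, with baseline fluorescence within five deviations of library mean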;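 also: RGS4 expression induced by doxycycline in cells with stable M3 receptor; B-score is computed from the integrated fluorescence ratio over baseline after carbachol; higher B-score means a larger calcium signal and so more RGS4 inhibition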
Target sequence (P49798 whole entry, looked up): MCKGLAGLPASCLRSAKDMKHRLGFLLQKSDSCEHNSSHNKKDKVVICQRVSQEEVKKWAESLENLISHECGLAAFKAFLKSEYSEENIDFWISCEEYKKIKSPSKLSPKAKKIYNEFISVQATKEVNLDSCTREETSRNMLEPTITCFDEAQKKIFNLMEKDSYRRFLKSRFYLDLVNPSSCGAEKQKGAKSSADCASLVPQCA
MrgX1 PAM conf = reconfirmed allosteric activator of human MrgX1 receptor; MrgX1-HEK293, Fluo-4 calcium fluorescence, FDSS; shares compounds with MrgX1 PAM; 1,200 tested, 13% active; AID 602413; activation (ratio percentage), % at 10 µM;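 active = ratio at least 3 SD above the weak peptide control, stable starting fluorescence, no direct agonism earlier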;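 also: compound followed by low BAM8-22 agonist challenge near EC20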
HEK293 Ca flux = counter-screen for MrgX1 antagonists: effect in parental HEK293 cells. shares compounds with MrgX1 antag. Fluo-4 calcium fluorescence, FDSS. fluorescence ratio F(max-min)/F0 at 10 µM. 4,000 tested, 2% active;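 active = duplicate-averaged calcium fluorescence ratio at least three times the standard deviation of buffer wells, a nonspecific response in parental cells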
HEK293 Ca counter = MrgX1 allosteric activator counter-screen hit in parental HEK293 cells; shares compounds with MrgX1 antag; parental HEK293 calcium flux, Fluo-4 fluorescence ratio; hits give high values; fluorescence ratio F(max-min)/F0 at 10 µM; 4,000 tested, 0.4% active; AID 624114;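 active = calcium fluorescence ratio, averaged over duplicates, at least 3 SD of the buffer-well ratio, meaning a nonspecific response in receptor-free cells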;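 also: untransfected parental HEK293 lacking MrgX1 used as counterscreen for MrgX1 allosteric activators; fluorescence change taken during the second addition on a kinetic imager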
HEK293 Ca cntr2 = counter-screen for MrgX1 activators: effect in parental HEK293 cells. shares compounds with MrgX1 antag. Fluo-4 calcium fluorescence (FDSS); hits give high values. fluorescence ratio F(max-min)/F0 at 10 µM. 4,000 tested, 8.7% active. AID 624115;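 active = calcium fluorescence ratio at least three times the spread of buffer wells, meaning a non-specific response in parental cells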
Large screens that a line does not name were inactive (follow-up assays come after a bar, where shown).

COc1cccc(CC(=O)Nc2ccccc2N2CCCC2)c1	MrgX1 PAM 9.44 | MrgX1 PAM conf inactive | HEK293 Ca flux inactive | HEK293 Ca counter inactive | HEK293 Ca cntr2 inactive
CC(=O)N1c2ccc(S(=O)(=O)N(C)Cc3ccccc3)cc2CC1C (stereo not drawn)	MrgX1 PAM 7.21 | MrgX1 PAM conf inactive | HEK293 Ca flux inactive | HEK293 Ca counter inactive | HEK293 Ca cntr2 inactive
O=C1c2cccc(OCC(=O)N3CCCc4ccccc43)c2CCN1Cc1cccnc1	MrgX1 PAM 18 | MrgX1 PAM conf inactive | HEK293 Ca flux inactive | HEK293 Ca counter inactive | HEK293 Ca cntr2 inactive
CC(=NCCN1CCN(C(C)=C2C(=O)c3ccccc3C2=O)CC1)C1=C(O)CC(C)(C)CC1=O	none
COCc1cc(SC2CCCCC2)nc(C)n1	MrgX1 PAM 15 | MrgX1 PAM conf inactive | HEK293 Ca flux inactive | HEK293 Ca counter inactive | HEK293 Ca cntr2 inactive
Clc1ccc(CSc2cc3c(nn2)-c2ccccc2CC3)cc1	MrgX1 PAM 7.95 | MrgX1 PAM conf inactive | HEK293 Ca flux inactive | HEK293 Ca counter 47.9 | HEK293 Ca cntr2 inactive
O=C(NC(=S)NC1CCCCC1)c1ccc(F)cc1	MrgX1 PAM 7.01 | MrgX1 PAM conf inactive | HEK293 Ca flux inactive | HEK293 Ca counter inactive | HEK293 Ca cntr2 inactive
Cn1c(=O)c2nc(NCc3ccccc3)cnc2n(C)c1=O	none
CC(C(=O)c1ccc(-c2ccccc2)cc1)[n+]1ccccc1 (stereo not drawn)	none
CC1=CC(C)C(/C=N/N=C(N)N)C(C)C1 (stereo not drawn)	MrgX1 PAM 24.2 | MrgX1 PAM conf inactive | HEK293 Ca flux inactive | HEK293 Ca counter inactive | HEK293 Ca cntr2 inactive
Cc1ccc(C(=O)c2cn[nH]c2-c2cc(Cl)ccc2O)cc1	MrgX1 PAM 10.8 | MrgX1 PAM conf inactive | HEK293 Ca flux inactive | HEK293 Ca counter inactive | HEK293 Ca cntr2 inactive
O=S(=O)(c1ccccc1)N1N=C(c2cccs2)CC1c1ccc(F)cc1 (stereo not drawn)	none
CN1c2ccccc2Oc2nnc(N3CCN(Cc4ccccc4)CC3)cc21	MrgX1 PAM 11.9 | MrgX1 PAM conf inactive | HEK293 Ca flux inactive | HEK293 Ca counter inactive | HEK293 Ca cntr2 inactive
CN(C)S(=O)(=O)c1ccc(C(=O)OCC(=O)NCc2ccccc2)cc1	MrgX1 PAM 8.38 | MrgX1 PAM conf inactive | HEK293 Ca flux inactive | HEK293 Ca counter inactive | HEK293 Ca cntr2 inactive
Cc1cccc(N(C)C(=O)c2cnn(-c3ccccc3)c2C)c1	MrgX1 PAM 12.6 | MrgX1 PAM conf inactive | HEK293 Ca flux inactive | HEK293 Ca counter inactive | HEK293 Ca cntr2 inactive
Cc1cc(C)cc(NS(=O)(=O)c2c(C)[nH]c(=O)[nH]c2=O)c1	none
CC(=O)Oc1ccc(C(=O)Nc2ccccc2C(=O)Nc2cccc(C(=O)O)c2)cc1	MrgX1 PAM 10 | MrgX1 PAM conf inactive | HEK293 Ca flux inactive | HEK293 Ca counter inactive | HEK293 Ca cntr2 inactive
O=C(NC1CCCCC1)C1CCCN1C(=O)Nc1ccccc1 (stereo not drawn)	none
O=C(CCSc1ccc(Cl)cc1)NC1CCCC1	none
Cc1c(CC(=O)O)c(=O)oc2cc3c(cc12)CCC(C)(C)O3	none
Cc1cc(C)cc(NC(=S)N2CC(C)OC(C)C2)c1 (stereo not drawn)	none
COc1ccccc1-n1c(-c2ccc(Cl)cc2)c[nH]c1=S	MrgX1 PAM 7.48 | MrgX1 PAM conf inactive | HEK293 Ca flux inactive | HEK293 Ca counter inactive | HEK293 Ca cntr2 inactive
O=S(=O)(c1ccccc1)N(CC(O)COc1ccccc1)c1ccccc1 (stereo not drawn)	MrgX1 PAM 7.75 | MrgX1 PAM conf inactive | HEK293 Ca flux inactive | HEK293 Ca counter inactive | HEK293 Ca cntr2 inactive
CC(=O)Nc1ccc(NC(=O)CSc2nnc(-c3ccco3)n2Cc2ccco2)cc1	MrgX1 PAM 7 | MrgX1 PAM conf inactive | HEK293 Ca flux inactive | HEK293 Ca counter inactive | HEK293 Ca cntr2 inactive
Cc1nn(C(=O)c2cccs2)c(N)c1-c1ccccc1	MrgX1 PAM 9.31 | MrgX1 PAM conf inactive | HEK293 Ca flux inactive | HEK293 Ca counter inactive | HEK293 Ca cntr2 inactive
O=c1[nH]cnc2c1ncn2[C@@H]1O[C@H](CO)[C@@H](O)[C@H]1O	none
COc1ccc(S(=O)(=O)c2c(O)c3ccc(C(=O)Nc4cccc(F)c4)cc3[nH]c2=O)cc1	MrgX1 PAM 17.5 | MrgX1 PAM conf inactive | HEK293 Ca flux inactive | HEK293 Ca counter inactive | HEK293 Ca cntr2 inactive
Cc1nc(SCC(=O)N2CCCCCC2)[nH]c(=O)c1C	none
CCCN1C=CC(=C/C=C(\C#N)C(=O)OCC)C=C1	none
Cc1sc2ncnc(N3CCCCC3)c2c1C	MrgX1 PAM 6.81 | MrgX1 PAM conf inactive | HEK293 Ca flux inactive | HEK293 Ca counter inactive | HEK293 Ca cntr2 inactive
NC(N)=N/N=C/c1ccccc1	none
Cc1cccc(CS(=O)(=O)c2nnc([C@H](Cc3ccccc3)NC(=O)OC(C)(C)C)o2)c1	none
O=C(NCCC1CCCCN1S(=O)(=O)c1ccccc1)C(=O)NCc1cccnc1 (stereo not drawn)	none
O=C(Nc1ccc2c(c1)OCCO2)c1ccccc1F	none
C/C(=N\NC(=O)c1c(Cl)cnn1C)c1ccc(NC(=O)c2ccc(Br)o2)cc1	none
COc1cccc(C2=Nn3c(nnc3-c3ccccc3O)SC2)c1	none
CC(C)C(O)(c1ccccc1)C(CN1CCOCC1)c1ccccc1 (stereo not drawn)	MrgX1 PAM 8.36 | MrgX1 PAM conf inactive | HEK293 Ca flux inactive | HEK293 Ca counter inactive | HEK293 Ca cntr2 inactive
CNC(=O)c1ccc(NC(=O)Cc2ccc(S(=O)(=O)N3CCOCC3)s2)cc1	none
CC(C)n1c(CN(C)Cc2ccccc2)nc2c1c(=O)n(C)c(=O)n2C	MrgX1 PAM 7.82 | MrgX1 PAM conf 13.0% | HEK293 Ca flux inactive | HEK293 Ca counter inactive | HEK293 Ca cntr2 inactive
Cc1cccc(OCC(=O)Nc2ccccc2N2CCCC2)c1C	MrgX1 PAM 26.2 | MrgX1 PAM conf 25.2% | HEK293 Ca flux inactive | HEK293 Ca counter inactive | HEK293 Ca cntr2 inactive
COc1ccc(N=N/C(=C\O)C(=O)c2cccs2)cc1	none
CS(=O)(=O)C1=NSC2=NC(=O)/C(=C\c3ccc(OS(=O)(=O)c4ccccc4)cc3)C(=N)N21	MrgX1 PAM 30 | MrgX1 PAM conf 25% | HEK293 Ca flux inactive | HEK293 Ca counter inactive | HEK293 Ca cntr2 inactive
Cc1sc2ncnc(N3CCCC(C)C3)c2c1C (stereo not drawn)	MrgX1 PAM 27.8 | MrgX1 PAM conf 24.9% | HEK293 Ca flux inactive | HEK293 Ca counter inactive | HEK293 Ca cntr2 inactive
CCN(CC)CCOc1c(Br)ccc2c1sc1nc3n(c(=O)c12)CCC3	none

Screening data: PubChem BioAssay, Johns Hopkins Ion Channel Center
